From PubChem
APP 5'UTR act: APP 5'UTR luciferase reporter activation | SH-SY5Y APP 5'UTR luciferase reporter, luminescence; zero percent = DMSO vehicle wells | activation, % at 2 µM | hit rate 1% among 190,000;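 active means activation above a set limit, based on mean plus 3 SD of controls, cut at about 140% in these data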
NF-kB expr up: compounds increasing NF-kB expression in human neuronal cells; NF-kB reporter expression; hits give high values; fold change at 12.5 µM; hit rate 1.6% among 190,000; AID 1239; in the data active means fold change above about 3.3
STAT1 activator: activators of IFN-gamma induced STAT1 signaling | activation (% of control), % at 5.5 µM | AID 932 | hit rate 2.6% among 200,000 | NIH 3T3 STAT1-luciferase reporter, luminescence; 100% = IFN-gamma alone, no compound;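 active means activation above the screen-wide mean activation plus 3 SD, cut at about 130% in these data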
STAT1 blocker: reduces IFN-gamma driven STAT1 reporter signal; hit rate 0.35% among 200,000; inhibition, % at 5.5 µM; NIH 3T3 STAT1-luciferase reporter, luminescence; AID 920;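 active means inhibition above a set limit, the mean inhibition across all tested compounds plus 3 SD, cut at about 34% in these data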
STAT3 inh-1: reduces IL-6 driven STAT3 reporter signal. U3A cells, IL-6 STAT3-luciferase reporter, luminescence; host cell line lacks STAT1. inhibition, % at 5.5 µM. AID 862. hit rate 0.89% among 190,000;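 active means inhibition above the mean inhibition across all screened compounds plus 3 SD, cut at about 44% in these data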
STAT3 activator: STAT3 signaling activation; hit rate 0.91% among 190,000; activation (% of control), % at 5.6 µM; U3A cells, IL-6 STAT3-luciferase reporter, luminescence; 100% = signal with IL-6 EC80 alone;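 active means activation above the screen-wide mean of compound activation plus 3 SD, cut at about 130% in these data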
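Test system: STAT3-luciferase reporter U3A cells; Detection: reporter luminescence signal; Times: 1 h compound pre-exposure, 6 h IL-6 stimulation, 37 °C; Benchmarks: IL-6-only high control; Also added: IL-6 stimulus at 33 ng/mL final.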
STAT3 inh-2: confirmation of STAT3 signaling inhibitors; shares compounds with STAT3 inh-1; U3A cells, IL-6 STAT3 luciferase reporter, luminescence; cell line lacks STAT1; inhibition, % at 5.7 µM; hit rate 45% among 1,200;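 active means inhibition above the hit cutoff computed for the primary STAT3 screen, cut at about 44% in these data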
NFkB inh 2: inhibits NF-kappaB, counter-screen to STAT3 inhibitors; shares compounds with STAT3 inh-1; HEK293T NF-kB luciferase reporter, TNF-alpha induced; inhibition, % at 5.7 µM; hit rate 36% among 1,200;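 active means inhibition above the mean of solvent-only control wells plus 3 SD, cutoff set per campaign, cut at about 13% in these data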
STAT1 inh 2: inhibits STAT1, counter-screen to STAT3 inhibitors; inhibition, % at 5.7 µM; hit rate 27% among 1,200; shares compounds with STAT3 inh-1; NIH 3T3 STAT1-luciferase reporter, IFN-gamma induced, luminescence;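 active means inhibition above the mean plus 3 SD of solvent-only control wells, limit set per screening run, cut at about 16% in these data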
A number is an active result; . = inactive; / = no result given. This is a sample that favours compounds with a hit; in the whole collection about 5.1% have one here.

SMILES	APP 5'UTR act	NF-kB expr up	STAT1 activator	STAT1 blocker	STAT3 inh-1	STAT3 activator	STAT3 inh-2	NFkB inh 2	STAT1 inh 2
COc1ccc(-n2c(=O)c3ccccc3n(CC(=O)Nc3cccc(OC)c3)c2=O)cc1	.	.	.	.	.	.	/	/	/
Cc1cccc2cc3c(N)c(C#N)sc3nc12	.	.	.	.	50	.	.	.	.
C=CC[n+]1c(/C=C2\C=Cc3cc(C)ccc3N2CC)ccc2ccccc21	.	.	.	.	88	.	88	50	26
CN(C)CCN1C(=O)C(=O)/C(=C(/O)c2ccc(F)cc2)C1c1ccccc1F (stereo not drawn)	.	.	.	.	.	.	/	/	/
COc1cc(C)c(Cl)cc1S(=O)(=O)NCc1ccncc1	.	.	.	.	70	.	66	19	21
COc1ccc(-n2c(-c3ccc(Cl)cc3)c[n+]3c2CCc2ccccc2-3)cc1	.	.	.	.	63	.	50	.	20
COc1ccc(NS(=O)(=O)c2cccc(NC(=O)c3ccc(Cl)nc3)c2)cc1	.	.	.	.	86	.	84	38	24
Cc1cccc(N=C2NN=C(c3ccccc3F)CS2)c1C	.	.	.	.	.	.	/	/	/
N#Cc1sc2nc(-c3ccccc3)cc(-c3ccco3)c2c1N	.	.	.	.	.	.	/	/	/
CN1CCN(C(=S)NCCc2ccccc2)CC1	.	.	.	.	.	.	/	/	/
CS(=O)(=O)c1ccc2nc(NC(=O)c3cccs3)sc2c1	.	.	.	.	59	.	.	.	.
O=C(Nc1ccccc1)c1ccc(CN2CCc3ccccc3C2)cc1	.	.	.	.	52	.	64	.	.
COCC(C)NC(=O)c1cc(-c2ccc(O)cc2)on1 (stereo not drawn)	.	.	.	.	.	.	/	/	/
c1ccc(-c2cc(CSc3nc4ccccc4[nH]3)on2)cc1	.	.	.	.	46	.	.	.	.
Cn1nc(-c2ccc(OCC(=O)Nc3ccccc3)cc2)c2ccccc2c1=O	.	.	.	.	.	.	/	/	/
COc1ccc(/C=C2/SC(=S)N(CCC(=O)O)C2=O)cc1	.	.	.	.	57	.	57	32	.
O=C1/C(=C/c2ccccc2)CCCc2ccccc21	.	.	.	.	.	.	/	/	/
Cc1ccc2nc(NC(=O)CSCC(=O)OCC(=O)c3ccccc3)sc2c1	.	.	.	.	51	.	57	23	24
O=C(Nc1ccc2c(c1)OCCO2)c1oc2ccccc2c1NC(=O)C1CC1	.	.	.	.	.	.	/	/	/
CCn1c(SCC(=O)Nc2nonc2C)nnc1-c1ccco1	.	.	.	.	.	.	/	/	/
Cc1ccc(NC(=O)c2ccc(CN3CCc4ccccc4C3)cc2)cc1	.	.	.	.	71	.	67	18	.
CCN(CC)c1nc(C)c2c(c1C#N)CC(C)(C)OC2	.	.	.	.	.	.	/	/	/
Cn1c(N=Nc2ccccc2)nc2ccccc21	180	3.6	131	.	51	.	.	.	.
CCOc1cc(S(=O)(=O)n2ccnc2)ccc1Br	.	.	.	.	.	.	/	/	/
O=C(CCN1C(=O)c2ccccc2C1=O)NC(=S)Nc1ccccc1	.	.	.	.	.	.	/	/	/
COc1ccc(/C(C)=N/NC(=O)C2CC2)cc1	.	.	.	.	.	.	/	/	/
CC1Cc2ccccc2N1C(=O)CSc1nc2ccccc2n1CC(=O)N1CCOCC1 (stereo not drawn)	.	.	.	.	.	.	/	/	/
Cc1nc(NC(=O)/C=C/c2ccco2)sc1C	.	.	144	.	45	.	.	.	.
CN(C)c1ccc(C=Nc2ccccc2C(N)=O)cc1	166	3.7	135	.	45	.	.	.	.
